# Sampled rows, rich in hits. Any-hit rate of the full collection: about 2.5%.
# SIAE primary: inhibitors of human sialic acid acetylesterase SIAE; Q9HAT2; SIAE FP-Rh probe binding, fluorescence polarization; inhibition, % at 9.66 µM; 370,000 tested, 0.69% active; AID 1053197;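 active means inhibition above a cutoff: mean of compounds within the control limits plus 3 SD of those, cut at about 17% in these data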
# Target sequence (Q9HAT2 whole entry, looked up): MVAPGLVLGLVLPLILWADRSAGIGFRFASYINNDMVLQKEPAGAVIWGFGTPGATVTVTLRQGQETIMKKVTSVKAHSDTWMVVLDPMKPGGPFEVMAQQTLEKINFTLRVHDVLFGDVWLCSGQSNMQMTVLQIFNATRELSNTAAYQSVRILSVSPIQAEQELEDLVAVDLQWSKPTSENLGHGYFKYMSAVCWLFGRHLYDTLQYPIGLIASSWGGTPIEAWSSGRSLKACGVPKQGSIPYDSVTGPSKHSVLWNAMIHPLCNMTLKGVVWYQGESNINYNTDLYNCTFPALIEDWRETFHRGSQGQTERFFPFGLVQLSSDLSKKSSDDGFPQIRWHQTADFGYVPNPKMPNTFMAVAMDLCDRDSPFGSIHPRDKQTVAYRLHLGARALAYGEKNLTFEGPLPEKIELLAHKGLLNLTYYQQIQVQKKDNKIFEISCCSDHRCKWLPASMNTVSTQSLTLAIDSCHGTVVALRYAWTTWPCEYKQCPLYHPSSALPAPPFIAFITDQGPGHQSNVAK
# mABHD4 FP: inhibits mouse alpha/beta hydrolase domain 4; Q8VD66; purified mABHD4, FP-Rh probe fluorescence polarization; inhibition, % at 8.92 µM; 370,000 tested, 0.54% active; AID 720543;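 active means inhibition exceeding the mean over every tested compound plus 3 SD, cut at about 30% in these data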
#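 assay system = mABHD4 protein | compound dosing = single nominal dose of 8.92 µM, 0.89% DMSO final | read-out basis = percent inhibition of probe binding, normalized to plate controls | schedule = Enzyme–compound pre-incubation 45 min, then probe 60 min, both 25 °C | detection = fluorescence polarization, excitation 525 nm, emission 598 nm, BODIPY TMR filters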
# rCAG binder: molecules binding r(CAG) RNA repeats; 370,000 tested, 1.3% active; inhibition, % at 3 µM; AID 651821; r(CAG) RNA repeat, TO-PRO-1 dye displacement fluorescence;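 active means inhibition above the plate cutoff, the mean of all test compounds on that plate plus 3 SD, cut at about 35% in these data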;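 further: higher means more dye released from RNA so lower well fluorescence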
# TCR CD3 inh: inhibitors of human TCR-CD3 interaction; TAMRA-labeled TCR probe fluorescence, biochemical; inhibition, % at 9.4 µM; AID 651800; 360,000 tested, 0.37% active; in the data active means inhibition above about 19%;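 further: recombinant mutant TCR 2C K166C tagged with TAMRA read by polarization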
# HTRA1 inhibitor: inhibitors of human serine peptidase HTRA1; inhibition, % at 5.96 µM; Q92743; 340,000 tested, 0.5% active; recombinant HTRA1, FP-rhodamine activity-based probe, fluorescence polarization; in the data active means inhibition above about 36%
# rCAG bind conf: r(CAG) RNA repeat binding, confirmation. shares compounds with rCAG binder. TO-PRO-1 dye displacement fluorescence. inhibition, % at 3 µM. 4,300 tested, 70% active. AID 652065;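 active means inhibition above a per-plate cutoff, the mean inhibition of sample wells plus 3 SD, cut at about 35% in these data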;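 further: loss of TO-PRO-1 fluorescence as compound displaces dye from 1x1 AA loop RNA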
# DNA CAG counter: DNA CAG dye complex inhibition counter-screen. d(CAG) DNA oligo TO-PRO-1 dye displacement, fluorescence. shares compounds with rCAG binder. inhibition, % at 3 µM. 4,300 tested, 94% active;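 active means inhibition above its plate's cutoff, the mean test-well inhibition plus 3 SD, cut at about 4.8% in these data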;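 further: hits displace the dye from DNA and so lower well fluorescence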
# Hits are given with their value; 0 = inactive; - = no result shown.
SMILES,SIAE primary,mABHD4 FP,rCAG binder,TCR CD3 inh,HTRA1 inhibitor,rCAG bind conf,DNA CAG counter
CCCc1cc(=O)[nH]c(SCC(=O)Nc2nc(-c3ccccc3)cs2)n1,0,0,44.5,0,0,56.2,19.4
C/C(=N\N=C(/N)SC1CC(=O)N(c2ccc(Br)cc2)C1=O)c1cccs1 (stereo unspecified),0,0,46.6,0,0,76.6,34.7
C=C(C)C1CC=C(CN2CCC(C(=O)OCC)CC2)CC1 (stereo unspecified),0,0,0,0,0,-,-
CCN(CC)S(=O)(=O)c1cc(NS(=O)(=O)c2cc(Cl)ccc2Cl)ccc1C,0,0,44,0,0,40,12
COc1ccc(S(=O)(=O)Nc2c(C(=O)O)[nH]c3ccc(OC)cc23)c(OC)c1,0,0,36,0,0,0,10
O=C(CCNS(=O)(=O)c1cccs1)N1CCCCCC1,0,0,0,0,0,-,-
O=C(COC(=O)C1(c2ccccc2F)CCCC1)N1CCc2ccccc21,0,0,0,0,0,-,-
Cc1ccc(NC(=O)CN2C(=O)N/C(=C/c3ccccc3OCc3cccc(C(=O)O)c3)C2=O)cc1,0,0,75.8,0,0,63.0,26.8
O=S(=O)(Nc1nnc(C2CCCCC2)s1)c1ccc(F)cc1,0,0,0,0,0,-,-
COc1ccc(/C=C2/S/C(=N/S(=O)(=O)Cc3ccccc3)NC2=O)cc1OC,0,0,52.8,0,0,44.4,11.7
Cc1ccc(C(=O)Nn2cnc3scc(-c4cccs4)c3c2=O)c(O)c1,0,0,40,0,0,0,8.7
O=C1N=c2ccccc2=C1c1sc(NS(=O)(=O)Cc2ccccc2)nc1O,0,0,0,0,0,-,-
CCCCc1c(-c2ccccc2OC)ncn1CCc1cccc(OC)c1,0,0,0,0,-,-,-
O=C(NN=Cc1c(F)cccc1F)c1ccccc1NS(=O)(=O)c1cccs1,0,0,38,0,0,0,4.6
CC1=NN2C(=N)/C(=C\c3ccc(SCc4ccccc4)o3)C(=O)N=C2S1,0,0,0,0,0,-,-
CCOC(=O)CC1=NN(c2ccccc2)C(=O)/C1=C\c1ccc(N(C)C)cc1,0,0,0,0,0,-,-
COc1ccc(Cl)cc1/C=C1/C(=O)ON=C1C,0,0,0,0,0,-,-
O=C(O)/C(=C\c1ccccc1Cl)c1ccc(S(=O)(=O)N2CCCCC2)s1,0,0,50.7,0,0,0,9.4
CN(C)S(=O)(=O)c1cccc(-c2nn(-c3ccccc3)cc2/C=C2\SC(=S)NC2=O)c1,0,0,69,0,0,89,66
O=C(O)Cn1c(=O)c2c3c(sc2n(Cc2ccc(Cl)cc2Cl)c1=O)CCCC3,0,0,43.5,0,0,57.7,18.6
CCc1ccc(OC(=O)Nc2ccccc2)cc1,0,0,0,0,0,-,-
CSc1nc2ccsc2c(=O)n1-c1ccccc1,0,0,0,0,0,-,-
COc1ccc(C(=O)NCCSCc2ccccc2Cl)cc1OC,0,0,80,0,0,0,0
O=C(Nc1ccc(F)cc1)C1CC(=O)N(Cc2ccco2)C1 (stereo unspecified),0,0,0,0,0,-,-
C/C(=N\NC(=O)CNc1ccc(F)cc1)c1cc2ccccc2o1,0,0,0,0,0,-,-
SMILES,SIAE primary,mABHD4 FP,rCAG binder,TCR CD3 inh,HTRA1 inhibitor,rCAG bind conf,DNA CAG counter
Cc1ccc(NC(=O)CN(C)C(=O)c2cccnc2Nc2cccc(C(F)(F)F)c2)cc1,0,0,44.2,0,0,0,5.8
O=C(C1CC(=O)N(C2CCCC2)C1)N1CCN(c2ccccc2F)CC1 (stereo unspecified),0,0,0,0,0,-,-
CC(=O)N1c2ccc(S(=O)(=O)N3CCCCC3)cc2CC1C(=O)Nc1cccc(C)c1 (stereo unspecified),0,0,0,0,0,-,-
S=c1[nH]nc(Cc2sc(-c3ccccc3)nc2-c2ccccc2)o1,0,0,61.3,0,0,47.3,16.7
CC(C)(C)c1ccc(/C=C2\Oc3cc(O)ccc3C2=O)cc1,0,0,58.0,0,0,49.9,16.2
CC(NC(=O)COC(=O)c1cc(NS(=O)(=O)c2ccc(Cl)c([N+](=O)[O-])c2)ccc1O)C1CC2CCC1C2 (stereo unspecified),0,0,44.1,0,0,58.1,21.5

# Source: PubChem BioAssay (The Scripps Research Institute Molecular Screening Center)
